Test results published in ChEMBL document CHEMBL1140812, “Synthesis of genistein derivatives and determination of their protective effects against vascular endothelial cell damages caused by hydrogen peroxide” (Bioorg Med Chem Lett, 2008).
Active and inactive are the calls of the source. No cut-off for these calls is given here.

How the values were obtained:
HUVE12 [1] = test: Reversal of hydrogen peroxide-induced LDH activity in human HUVE12 cells; type: functional, cell-based
Method in brief: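 HUVE-12 cells pretreated 30 min with compound (0.1–10.0 µM) or 0.02% DMSO vehicle, then 1 mM H2O2 for 24 h at 37 °C. Medium sampled before harvest; LDH activity measured by colorimetric kit as a marker of cell injury. Average of three experiments.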

HUVE12 [2] = test: Protection against hydrogen peroxide-induced apoptosis in human HUVE12 cells; type: functional, cell-based
Method in brief: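 HUVE-12 cells in DMEM with 10% newborn calf serum at 37 °C, 5% CO2. Pretreated 30 min with compound (0.1, 1.0, 10.0 µM; also 0.1–10.0 µM series) or 0.02% DMSO vehicle, then 1 mM H2O2 for 24 h. Trypsinized, fixed in 70% ice-cold ethanol, stained with PI/RNase A 15 min at 37 °C; apoptosis by flow cytometry. Three independent experiments.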

Row | SMILES | Activity (HUVE12 [1]) | Activity (HUVE12 [2])
1 | O=c1c(-c2ccc(O)cc2)coc2cc(OC(F)F)cc(O)c12 | Active | –
2 | O=c1c(-c2ccc(OC(F)F)cc2)coc2cc(OC(F)F)cc(O)c12 | Active | –
3 | O=c1c(-c2ccc(OCc3ccccc3)cc2)coc2cc(OC(F)F)cc(OCc3ccccc3)c12 | Active | –
4 | O=c1c(-c2ccc(O)cc2)coc2cc(O)cc(O)c12 | Active | –
5 | CCOc1ccc(-c2coc3cc(OC(F)F)cc(OCC)c3c2=O)cc1 | Active | –
6 | CCCOc1ccc(-c2coc3cc(OC(F)F)cc(OCCC)c3c2=O)cc1 | Active | –
7 | CCCCCCCCOc1ccc(-c2coc3cc(OC(F)F)cc(OCCCCCCCC)c3c2=O)cc1 | Active | –
8 | CCCCCCCOc1ccc(-c2coc3cc(OC(F)F)cc(OCCCCCCC)c3c2=O)cc1 | Active | –
9 | COc1ccc(-c2coc3cc(OC(F)F)cc(OC)c3c2=O)cc1 | Active | Active
10 | CC(C)C/C=C/Oc1ccc(-c2coc3cc(OC(F)F)cc(O/C=C/CC(C)C)c3c2=O)cc1 | Active | –
11 | CCCCCCCCCOc1ccc(-c2coc3cc(OC(F)F)cc(OCCCCCCCCC)c3c2=O)cc1 | Active | –
